Results reported in ChEMBL document CHEMBL2380298, “Synthesis and antimicrobial activity of novel amphiphilic aromatic amino alcohols” (2013).

Key:
Type in all cases: functional
Nakaseomyces glabratus = assay: Antimicrobial activity against Candida glabrata ATCC 18804 by broth dilution method
Staphylococcus aureus [1] = assay: Antimicrobial activity against methicillin-resistant Staphylococcus aureus clinical isolate 236 by broth dilution method
Staphylococcus aureus [2] = assay: Bactericidal activity against methicillin-resistant Staphylococcus aureus clinical isolate 235 after 24 hrs; details: isolate 235, 24 h
Procedure, shortened: (§1)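 Bactericidal concentration: 0.1 ml from wells at the MIC dilution and the dilutions on either side was streaked onto tryptic soy agar and incubated 24 h. It was taken as the lowest drug concentration giving no growth (100% killing).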

Staphylococcus aureus [3] = assay: Antimicrobial activity against methicillin-resistant Staphylococcus aureus clinical isolate 255 by broth dilution method
Staphylococcus aureus [4] = assay: Bactericidal activity against methicillin-resistant Staphylococcus aureus clinical isolate 176 after 24 hrs; details: isolate 176, 24 h; procedure, shortened: as §1
[5] = test system: Staphylococcus epidermidis; assay: Bactericidal activity against Staphylococcus epidermidis ATCC 12228 after 24 hrs; details: ATCC 12228, 24 h
Procedure, shortened: (§2)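 MBC: after MIC determination, 0.1 ml from the MIC well and from two dilutions either side streaked on tryptic soy agar, incubated 24 h; MBC taken as lowest concentration giving no growth (100% kill).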

Escherichia coli [6] = assay: Antimicrobial activity against Escherichia coli ATCC 11229 by broth dilution method
Staphylococcus aureus [7] = assay: Bactericidal activity against methicillin-resistant Staphylococcus aureus clinical isolate 227 after 24 hrs; details: isolate 227, 24 h; procedure, shortened: as §1
Staphylococcus aureus [8] = assay: Antimicrobial activity against methicillin-resistant Staphylococcus aureus clinical isolate 238 by broth dilution method
Staphylococcus aureus [9] = assay: Antimicrobial activity against methicillin-resistant Staphylococcus aureus clinical isolate 212 by broth dilution method
Staphylococcus aureus [10] = assay: Antimicrobial activity against methicillin-resistant Staphylococcus aureus clinical isolate 260 by broth dilution method
Staphylococcus aureus [11] = assay: Antimicrobial activity against Staphylococcus aureus ATCC 29213 by broth dilution method; details: Staphylococcus aureus, ATCC 29213
Staphylococcus aureus [12] = assay: Bactericidal activity against methicillin-resistant Staphylococcus aureus clinical isolate 207 after 24 hrs; details: isolate 207, 24 h; procedure, shortened: as §1
Staphylococcus aureus [13] = assay: Antimicrobial activity against methicillin-resistant Staphylococcus aureus clinical isolate 218 by broth dilution method
Staphylococcus aureus [14] = assay: Bactericidal activity against methicillin-resistant Staphylococcus aureus clinical isolate 238 after 24 hrs; details: isolate 238, 24 h; procedure, shortened: as §1
Staphylococcus aureus [15] = assay: Antimicrobial activity against methicillin-resistant Staphylococcus aureus clinical isolate 257 by broth dilution method
Candida parapsilosis = assay: Antimicrobial activity against Candida parapsilosis ATCC 90030 by broth dilution method; details: Lodderomyces parapsilosis
Staphylococcus aureus [16] = assay: Bactericidal activity against methicillin-resistant Staphylococcus aureus clinical isolate 232 after 24 hrs; details: isolate 232, 24 h; procedure, shortened: as §1
Staphylococcus aureus [17] = assay: Bactericidal activity against methicillin-resistant Staphylococcus aureus clinical isolate 260 after 24 hrs; details: isolate 260, 24 h; procedure, shortened: as §1
Staphylococcus aureus [18] = assay: Antimicrobial activity against methicillin-resistant Staphylococcus aureus clinical isolate 227 by broth dilution method
Staphylococcus aureus [19] = assay: Bactericidal activity against methicillin-resistant Staphylococcus aureus clinical isolate 255 after 24 hrs; details: isolate 255, 24 h; procedure, shortened: as §1
[20] = test system: Staphylococcus epidermidis; assay: Antimicrobial activity against Staphylococcus epidermidis ATCC 12228 by broth dilution method; details: for MIC: Staphylococcus epidermidis, ATCC 12228
Staphylococcus aureus [21] = assay: Antimicrobial activity against methicillin-resistant Staphylococcus aureus clinical isolate by broth dilution method
Staphylococcus aureus [22] = assay: Antimicrobial activity against methicillin-resistant Staphylococcus aureus clinical isolate 235 by broth dilution method
Staphylococcus aureus [23] = assay: Bactericidal activity against methicillin-resistant Staphylococcus aureus clinical isolate 215 after 24 hrs; details: isolate 215, 24 h; procedure, shortened: as §1
Staphylococcus aureus [24] = assay: Bactericidal activity against methicillin-resistant Staphylococcus aureus clinical isolate 259 after 24 hrs; details: isolate 259, 24 h; procedure, shortened: as §1
Pseudomonas aeruginosa = assay: Antimicrobial activity against Pseudomonas aeruginosa ATCC 27853 by broth dilution method
Staphylococcus aureus [25] = assay: Antimicrobial activity against methicillin-resistant Staphylococcus aureus clinical isolate 195 by broth dilution method
Staphylococcus aureus [26] = assay: Bactericidal activity against methicillin-resistant Staphylococcus aureus clinical isolate 236 after 24 hrs; details: isolate 236, 24 h; procedure, shortened: as §1
Staphylococcus aureus [27] = assay: Antimicrobial activity against methicillin-resistant Staphylococcus aureus clinical isolate 215 by broth dilution method
Staphylococcus aureus [28] = assay: Antimicrobial activity against methicillin-resistant Staphylococcus aureus clinical isolate 207 by broth dilution method
Staphylococcus aureus [29] = assay: Antimicrobial activity against methicillin-resistant Staphylococcus aureus clinical isolate 225 by broth dilution method
Staphylococcus aureus [30] = assay: Bactericidal activity against methicillin-resistant Staphylococcus aureus clinical isolate 178 after 24 hrs; details: isolate 178, 24 h; procedure, shortened: as §1
Staphylococcus aureus [31] = assay: Bactericidal activity against methicillin-resistant Staphylococcus aureus clinical isolate 264 after 24 hrs; details: isolate 264, 24 h; procedure, shortened: as §1
Escherichia coli [32] = assay: Bactericidal activity against Escherichia coli ATCC 11229 after 24 hrs; details: ATCC 11229, 24 h; procedure, shortened: as §2
Staphylococcus aureus [33] = assay: Antimicrobial activity against methicillin-resistant Staphylococcus aureus clinical isolate 176 by broth dilution method
Staphylococcus aureus [34] = assay: Bactericidal activity against methicillin-resistant Staphylococcus aureus clinical isolate 231 after 24 hrs; details: isolate 231, 24 h; procedure, shortened: as §1
Staphylococcus aureus [35] = assay: Antimicrobial activity against methicillin-resistant Staphylococcus aureus clinical isolate 237 by broth dilution method
Staphylococcus aureus [36] = assay: Bactericidal activity against Staphylococcus aureus ATCC 29213 after 24 hrs; details: ATCC 29213, 24 h; procedure, shortened: as §1
Staphylococcus aureus [37] = assay: Bactericidal activity against methicillin-resistant Staphylococcus aureus clinical isolate 257 after 24 hrs; details: isolate 257, 24 h; procedure, shortened: as §1
Staphylococcus aureus [38] = assay: Antimicrobial activity against methicillin-resistant Staphylococcus aureus clinical isolate 231 by broth dilution method
Staphylococcus aureus [39] = assay: Antimicrobial activity against methicillin-resistant Staphylococcus aureus clinical isolate 178 by broth dilution method
Candida albicans = assay: Antimicrobial activity against Candida albicans ATCC 22019 by broth dilution method
Staphylococcus aureus [40] = assay: Bactericidal activity against methicillin-resistant Staphylococcus aureus clinical isolate 195 after 24 hrs; details: isolate 195, 24 h; procedure, shortened: as §1
Staphylococcus aureus [41] = assay: Bactericidal activity against methicillin-resistant Staphylococcus aureus clinical isolate 237 after 24 hrs; details: isolate 237, 24 h; procedure, shortened: as §1
Staphylococcus aureus [42] = assay: Antimicrobial activity against methicillin-resistant Staphylococcus aureus clinical isolate 205 by broth dilution method
Staphylococcus aureus [43] = assay: Bactericidal activity against methicillin-resistant Staphylococcus aureus clinical isolate 212 after 24 hrs; details: isolate 212, 24 h; procedure, shortened: as §1
Staphylococcus aureus [44] = assay: Bactericidal activity against methicillin-resistant Staphylococcus aureus clinical isolate 225 after 24 hrs; details: isolate 225, 24 h; procedure, shortened: as §1
Candida tropicalis = assay: Antimicrobial activity against Candida tropicalis ATCC 750 by broth dilution method
Staphylococcus aureus [45] = assay: Antimicrobial activity against methicillin-resistant Staphylococcus aureus clinical isolate 259 by broth dilution method
Staphylococcus aureus [46] = assay: Antimicrobial activity against methicillin-resistant Staphylococcus aureus clinical isolate 264 by broth dilution method
Staphylococcus aureus [47] = assay: Antimicrobial activity against methicillin-resistant Staphylococcus aureus clinical isolate 232 by broth dilution method
Staphylococcus aureus [48] = assay: Antimicrobial activity against methicillin-resistant Staphylococcus aureus clinical isolate assessed as susceptible isolates by broth dilution method
Staphylococcus aureus [49] = assay: Bactericidal activity against methicillin-resistant Staphylococcus aureus clinical isolate 218 after 24 hrs; details: isolate 218, 24 h; procedure, shortened: as §1
Staphylococcus aureus [50] = assay: Antimicrobial activity against methicillin-resistant Staphylococcus aureus clinical isolate assessed as resistant isolates by broth dilution method

CCCCCCCCCOc1ccc(CNC(CO)(CO)CO)cc1.Cl
> 256 µg/mL: MIC (Pseudomonas aeruginosa)
4.529: -logMIC (Staphylococcus aureus [21])
32 µg/mL: MBC (Staphylococcus aureus [2]) | MBC (Staphylococcus aureus [4]) | MIC (Staphylococcus aureus [8]) | MIC (Staphylococcus aureus [9]) | MBC (Staphylococcus aureus [14]) | MIC (Candida parapsilosis) | MBC (Staphylococcus aureus [16]) | MBC (Staphylococcus aureus [17]) | MBC (Staphylococcus aureus [19]) | MBC (Staphylococcus aureus [23]) | MBC (Staphylococcus aureus [24]) | MBC (Staphylococcus aureus [30]) | MBC (Staphylococcus aureus [31]) | MBC (Escherichia coli [32]) | MBC (Staphylococcus aureus [34]) | MBC (Staphylococcus aureus [40]) | MBC (Staphylococcus aureus [41])
4 µg/mL: MIC (Nakaseomyces glabratus) | MIC (Candida albicans)
16 µg/mL: MIC (Staphylococcus aureus [3]) | MBC [5] | MIC (Escherichia coli [6]; Escherichia coli, ATCC 11229) | MIC (Staphylococcus aureus [10]) | MIC (Staphylococcus aureus [18]) | MIC90 (Staphylococcus aureus [21]; Staphylococcus aureus) | MBC (Staphylococcus aureus [26]) | MIC (Staphylococcus aureus [27]) | MIC (Staphylococcus aureus [28]) | MIC (Staphylococcus aureus [35]) | MBC (Staphylococcus aureus [36]) | MIC (Staphylococcus aureus [39]) | MBC (Staphylococcus aureus [44]) | MIC (Staphylococcus aureus [47])
4.68: -logMIC [20]
8 µg/mL: MIC (Staphylococcus aureus [1]) | MIC (Staphylococcus aureus [11]) | MIC (Staphylococcus aureus [13]) | MIC (Staphylococcus aureus [15]) | MIC [20] | MIC50 (Staphylococcus aureus [21]; Staphylococcus aureus) | MIC (Staphylococcus aureus [22]) | MIC (Staphylococcus aureus [25]) | MIC (Staphylococcus aureus [29]) | MIC (Staphylococcus aureus [33]) | MIC (Staphylococcus aureus [38]) | MIC (Staphylococcus aureus [42]) | MIC (Staphylococcus aureus [45]) | MIC (Staphylococcus aureus [46])
64 µg/mL: MBC (Staphylococcus aureus [7]) | MBC (Staphylococcus aureus [12]) | MBC (Staphylococcus aureus [37]) | MBC (Staphylococcus aureus [43]) | MIC (Candida tropicalis)
4.38: -logMIC (Escherichia coli [6])

O=C(N[C@H](CO)[C@H](O)c1ccc([N+](=O)[O-])cc1)C(Cl)Cl [CHLORAMPHENICOL]
512 µg/mL: MBC (Staphylococcus aureus [44])
16 µg/mL: MBC (Staphylococcus aureus [14]) | MBC (Staphylococcus aureus [16]) | MBC (Staphylococcus aureus [34]) | MBC (Staphylococcus aureus [41])
56.3%: Activity (Staphylococcus aureus [50])
32 µg/mL: MBC (Staphylococcus aureus [2]) | MIC (Staphylococcus aureus [8]) | MBC (Staphylococcus aureus [17]) | MIC [20] | MIC90 (Staphylococcus aureus [21]; Staphylococcus aureus) | MIC (Pseudomonas aeruginosa) | MBC (Staphylococcus aureus [26]) | MIC (Staphylococcus aureus [35])
43.7%: Activity (Staphylococcus aureus [48])
4 µg/mL: MIC (Staphylococcus aureus [3]) | MIC (Staphylococcus aureus [10]) | MIC (Staphylococcus aureus [25]) | MIC (Staphylococcus aureus [28]) | MIC (Staphylococcus aureus [39])
128 µg/mL: MBC [5] | MBC (Staphylococcus aureus [49]) | MBC (Staphylococcus aureus [43]) | MIC (Staphylococcus aureus [45])
64 µg/mL: MIC (Staphylococcus aureus [1]) | MIC (Staphylococcus aureus [13]) | MIC (Staphylococcus aureus [18]) | MIC (Staphylococcus aureus [22]) | MIC (Staphylococcus aureus [27]) | MBC (Staphylococcus aureus [31]) | MIC (Staphylococcus aureus [33]) | MIC (Staphylococcus aureus [38]) | MIC (Staphylococcus aureus [47])
8 µg/mL: MIC (Staphylococcus aureus [9]) | MIC (Staphylococcus aureus [15]) | MBC (Staphylococcus aureus [19]) | MBC (Staphylococcus aureus [24]) | MIC (Staphylococcus aureus [29]) | MBC (Staphylococcus aureus [37]) | MIC (Staphylococcus aureus [42]) | MIC (Staphylococcus aureus [46])
